The target in one assay is Platelet-activating factor receptor (Mus musculus) (UniProt Q62035). The experiment in a line: Ability to protect mice from lethal effects after administration of PAF (Platelet-Activating Factor). Type of assay: functional, organism-based. The procedure, abridged: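 Mice received the test agent orally and were then given a lethal PAF injection. ED50 was taken as the oral dose that protected the animals from PAF-induced death.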
Chain of Platelet-activating factor receptor (Mus musculus) (Q62035 whole entry): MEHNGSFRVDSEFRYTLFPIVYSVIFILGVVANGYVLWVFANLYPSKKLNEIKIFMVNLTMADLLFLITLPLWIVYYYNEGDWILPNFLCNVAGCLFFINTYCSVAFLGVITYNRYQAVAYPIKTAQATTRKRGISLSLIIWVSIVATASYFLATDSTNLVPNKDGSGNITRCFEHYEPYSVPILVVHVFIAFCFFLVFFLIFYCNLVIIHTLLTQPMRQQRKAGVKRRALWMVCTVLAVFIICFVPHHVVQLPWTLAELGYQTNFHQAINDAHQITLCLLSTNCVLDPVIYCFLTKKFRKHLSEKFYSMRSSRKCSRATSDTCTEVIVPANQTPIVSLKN
One may read the ED50 as the midpoint of the dose-response relation. Low values mean greater potency, high ones weaker potency. As for `Cc1nc2cnccc2n1-c1ccc(C2=Nc3ccccc3N(C)C(=O)C2)cc1`, the ED50 is 0.03 mg/kg.
On to `Cc1nc2cnccc2n1-c1ccc(C2CC(=O)N(C)c3cc(Cl)c(Cl)cc3C2)cc1` (stereo not given), for which the 50% effective dose (ED50) is 0.03 mg/kg.
Same read-out and setting: as for `Cc1nc2cnccc2n1-c1ccc(C2=CCC(=O)c3ccccc3N2)cc1`, the figure is 0.75 mg/kg; as for `Cc1nc2cnccc2n1-c1ccc(C2=Nc3cc(Cl)c(Cl)cc3NC(=O)C2)cc1`, 0.07 mg/kg; as for `Cc1cc2c(cc1C)NC(=O)CC(c1ccc(-n3c(C)nc4cnccc43)cc1)=N2`, 0.12 mg/kg.
Same read-out and setting: as for `Cc1nc2cnccc2n1-c1ccc(C2=Nc3ccccc3NC(=O)C2)cc1`, the figure is 0.5 mg/kg.
`Cc1nc2cnccc2n1-c1ccc(C2CC(=O)Nc3cc(Cl)c(Cl)cc3C2)cc1` (stereo not given) came in with an ED50 of 0.05 mg/kg.
Take `Cc1nc2cnccc2n1-c1ccc(C2=Nc3cc(Cl)c(Cl)cc3C(=O)NC2)cc1`: the ED50 is 0.2 mg/kg.

The next assay has as its system Mus musculus. As to the kind of experiment: The compound was tested for their ability to protect mice from lethal effects after administration of PAF (Platelet-Activating Factor). In kind it is functional. In a few lines:
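Mice were given the compound orally and then a lethal injection of PAF. The value is the oral dose (ED50) that protected the mice from PAF-induced death.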
`CCOC(=O)C1=C(c2ccc(-n3c(C)nc4cnccc43)cc2)NC(C)=C(C(=O)Nc2ccccn2)C1c1ccccc1Cl` (stereo not given) registered an ED50 of 0.26 mg/kg.
For `Cc1nnc2n1-c1sc3c(c1C(c1ccccc1Cl)=NC2)CC(C(=O)N1CCOCC1)C3` (stereo not given) [BEPAFANT], the ED50 was 0.1 mg/kg. Against the preceding compound, the ED50 is about 2.6-fold lower.
